System: MS2 coat protein
Assay: apparent Kd, MS2 coat protein; higher = weaker binding; RNA-MaP array; tryptophan 2.4 mM where present
Outline: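 Green signal from SNAP-549-labelled MS2 coat protein was normalised to red-channel RNA signal and to the median Fmax of control clusters. The protein was titrated from 0.7 or 1.5 nM, doubling to 3 µM, without and then with constant ligand, over designs transcribed by stalled E. coli RNA polymerase on Illumina sequencing-chip clusters, in 100 mM Tris-HCl pH 7.5, 80 mM KCl, 4 mM MgCl2, BSA, DTT, yeast tRNA and Tween-20. The apparent Kd is the median of filtered per-cluster binding-curve fits.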

[1] = designed as: OFF switch for tryptophan, no ligand
[2] = ligand present: tryptophan, designed as: OFF switch for tryptophan
[3] = designed as: ON switch for tryptophan, no ligand
[4] = ligand present: tryptophan, designed as: ON switch for tryptophan

Row | Sequence | apparent Kd [1] | apparent Kd [2] | apparent Kd [3] | apparent Kd [4]
1 | AAUGUAUGGCACAUGAGGAUCACCCAUGUGCGAGGACCGGUACGGCCGCCACUCGGUCCUGGGAACUUAUUACUAUACAUUAAUG | 11.9 nM | 23.3 nM | – | –
2 | AUAACGAGUGGUGGAUAAUCCUCAUGUAAACGAGGACCGGUACGGCCGCCACUCGAUAACAUGAGGAUCACCCAUGUAAUAAUAA | 13.2 nM | 10.3 nM | – | –
3 | UGUAUUGGAAACAGUACUAGUGAUCCGGUCCGAGGACCGGUACGGCCGCCACUCGAAAUUAAUAAACAUGAGGAUCACCCAUGUA | 14.8 nM | 34.2 nM | – | –
4 | CUACAUUUGUAGAAACCGGUCAACAAUAAUCGAGGACCGGUACGGCCGCCACUCGAUGUGAAAUCACAUGAGGAUCACCCAUGUA | – | – | 18 nM | 18.1 nM
5 | GAUCGAAAUAACGUCUAGGAAAACUAGACGCGAGGACCGGUACGGCCGCCACUCGGGUGGCACAUGAGGAUCACCCAUGUAGAUC | 78.7 nM | 105 nM | – | –
6 | CUGUACAUCUCGGCCGCCACUGCUGACAUGGGAGUCACCCAUGUCCACAUGAGGAUCACCCAUGUCAGGACCGGGAGGUGUGCAG | – | – | 49.8 nM | 255 nM
7 | AGAGCAUUGACGGCCGCCACUCAUGUCACAUGAGGAUCACCCAUGUGAUGGGUGAUAGCCCGGUCGAGGACCGGGUCAAUGCUCA | – | – | 17.2 nM | 18 nM
8 | AGCAACAAGUCGGCCGCCACUCAUUUAACAUGAGGAUCACCCAUGUGAAUAACAUGGUUGUAAUAGAGGACCGGGACAGUUGCAU | – | – | 119 nM | 574 nM
9 | AAUAAUAAGGCGGCCGCCACUACACAUGAGGAUCACCCAUGUCUCGCGGGCUUGCGUUGGGAUUGUAGGACCGGGCCAAUAAUAA | 26.7 nM | 20.3 nM | – | –
10 | ACAUGAGCAUCAGCCAUGUGUAUGACAUGACGAGGACCGGUACGGCCGCCACUCGACAUGAGGAUCACCCAUGUUGAGGAUCACA | 10.9 nM | 14.7 nM | – | –
11 | GGAUAGGACACGGCCGCCACUGCGCUAGGAUACUAGAACAUUUCCUCACAUGAGGAUCACCCAUGUAGGACCGGGUGUCCUAUCG | 49.6 nM | 152 nM | – | –
12 | UUCUACGACGAUCUGGGAAAACCAGAUCGACGAGGACCGGUACGGCCGCCACUCGUGUUUCUUUAACAUGAGGAUCACCCAUGUA | – | – | 20.5 nM | 14.5 nM
13 | AUGUACAUGACGGCCGCCACUACACUGAAAGUGGUCCAGAACAUGAGGAUCACCCAUGUAUCAAGUAGGACCGGGUCAUGUACAU | 361 nM | 380 nM | – | –
14 | AUUCAUGGAAACAUGACAUAGGGAUCCGGUCGAGGACCGGUACGGCCGCCACUCGUUUGGAGGCACAUGAGGAUCACCCAUGUUA | – | – | 82 nM | 67.5 nM
15 | AUUAAGGAUAUGUAGACGGCGGAGAAGAGACGAGGACCGGUACGGCCGCCACUCGUGUUAGUUAACAUGAGGAUCACCCAUGUAA | – | – | 49.7 nM | 22 nM
16 | CAUCCUAGUACAUGAGGAUCACCCAUGUAUCGAGGACCGGUACGGCCGCCACUCGAAUGGCGGAUCGUUAAUCCUCUAGGAUGGA | 10 nM | 13.5 nM | – | –
17 | GGCCAUGGAAACAUGGCGGCGGCGUAUGCGCGAGGACCGGUACGGCCGCCACUCGGGCGACAUGAGGAUCACCCAUGUUCCUCAU | 182 nM | 478 nM | – | –
18 | ACACCAUACAUGAGGAUCACCCAUGUUACACGAGGACCGGUACGGCCGCCACUCGAAUUCAGGAAACCUCGGAUAAUAUUGUGAA | – | – | 25.9 nM | 33.2 nM
19 | AAUGUAUUCCACAUGAGGAUCACCCAUGUGCGAGGACCGGUACGGCCGCCACUCGGUGUUGGGAUCUGUUCUGAAUACAUUAAUG | 29 nM | 114 nM | – | –
20 | CUAAAUAUAUCGGCCGCCACUUACUCAUGAGGUAACAACAUGAGGAUCACCCAUGUUUGAGGAUCAAGGACCGGGAUAUAUUUAG | – | – | 27.8 nM | 19 nM
21 | UUAUAAGUACCGGUCCUCAGAUCCUCAUGACGAGGACCGGUACGGCCGCCACUCGAAACAUGAGGAUCACCCAUGUAAUAAUACU | 26.4 nM | 20.2 nM | – | –
22 | GUAGCGACGGCGGCCGCCACUCACAGGUGAGGGUAGACCAACCUUCACAUGAGGAUCACCCAUGUGAGGACCGGGCUGUCGCUAC | 90.9 nM | 146 nM | – | –
23 | CAAAAUAUAACGGCCGCCACUUACUCAUGAGGUAACAACAUGAGGAUCACCCAUGUUUGAGGAUCAAGGACCGGGUUAUAUUUUG | – | – | 30.7 nM | 17 nM
24 | AUGGACGACGAUCUGGGAAAACCAGAUCGACGAGGACCGGUACGGCCGCCACUCGUGUUUAUUUAACAUGAGGAUCACCCAUGUA | – | – | 45.9 nM | 17.6 nM
25 | AGAUGAGUCACGGCCGCCACUCACUACAGGUUCACCCUUGGUUAACAUGAGGAUCACCCAUGUGGGAGGACCGGGUGAUGAGCAU | 19.9 nM | 25.1 nM | – | –
26 | CUAUAAGUACCGGUCCUCAGAUCCUCAUGACGAGGACCGGUACGGCCGCCACUCGAAACAUGAGGAUCACCCAUGUAAUAAUAAU | 18.3 nM | 18.6 nM | – | –
27 | AUUCAUGGAAACAUGACAUAGGGAUCUAUCCGAGGACCGGUACGGCCGCCACUCGCGUGGAGGCACAUGAGGAUCACCCAUGUUA | – | – | 278 nM | 432 nM
28 | AAAUAAUAUUAAUUAAUUAUAUUAUUCUGACGAGGACCGGUACGGCCGCCACUCGGCCCAUGGUACAUGAGGAUCACCCAUGUCU | – | – | 17.6 nM | 13.6 nM
